In the library only some 4% were active in any assay of this set; here they are far more common.
KCNQ1 block = blocks the human KCNQ1 potassium channel; P51787; CHO-K1 KCNQ1, FluxOR thallium flux fluorescence; active compounds read high; B-score at 10 µM; hit rate 1.3% among 310,000;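 active means compounds whose thallium flux B-score, printed positive for inhibition, exceeds three library SD while starting fluorescence stays within three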;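 further: channel opened by potassium depolarization with thallium stimulus after 20 min compound exposure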
KCNK3 inh = human KCNK3 channel inhibition, primary screen. O14649. CHO-KCNK3 thallium flux, FluxOR fluorescence; active compounds read low. B-score at 10 µM. hit rate 0.84% among 340,000. AID 602410;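 active means B-score under library mean minus 4 SD, starting fluorescence ratio at most library mean plus 5 SD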;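 further: more negative B-score means stronger inhibition of thallium flux through KCNK3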
PHOSPHO1 inh = inhibitors of human PHOSPHO1 phosphatase; Q8TCT1; recombinant PHOSPHO1, absorbance phosphatase assay; inhibition, % at 13.3 µM; hit rate 1.1% among 290,000; AID 1565; in the data active means inhibition above about 60%
Target sequence (Q8TCT1 whole entry, looked up): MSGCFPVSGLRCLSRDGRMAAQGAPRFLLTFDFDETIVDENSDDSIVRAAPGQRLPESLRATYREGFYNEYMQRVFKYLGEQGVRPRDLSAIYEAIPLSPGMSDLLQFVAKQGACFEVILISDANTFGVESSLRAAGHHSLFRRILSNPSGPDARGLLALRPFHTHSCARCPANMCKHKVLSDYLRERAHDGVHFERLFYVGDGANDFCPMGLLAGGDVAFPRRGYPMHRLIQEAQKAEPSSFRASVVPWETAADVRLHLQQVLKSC
KCNQ1 pot = potentiates or activates the human KCNQ1 potassium channel; hit rate 0.35% among 310,000; B-score at 10 µM; CHO-K1 KCNQ1, thallium flux FluxOR fluorescence; active compounds read high;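 active means fluorescence ratio B-score, a plate-corrected score, at least three library SD, with initial intensity B-score within 5 SD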
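Test system: CHO-K1 cells stably expressing KCNQ1 / Medium: assay buffer / Also added: depolarizing K+/Tl+ stimulus, K2SO4 and Tl2SO4 each 12.5 mM in 5x stock / Incubation: 90 min dye loading and 20 min compound exposure, both at room temperature / Signal: thallium influx via FluxOR fluorescence, kinetic imaging / Evaluation: B score of baseline-normalized fluorescence ratio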
KCNK9 inh = inhibitors of human KCNK9 two-pore domain potassium channel. Q9NPC2. HEK293 KCNK9, FluxOR thallium flux fluorescence; active compounds read low. B-score at 10 µM. hit rate 1.2% among 310,000;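 active means ratio B-score over 3 SD below the library mean, with starting fluorescence within 5 SD of its mean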;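 further: negative B-score means less thallium flux so channel inhibition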
hERG protect = compounds protecting human hERG from proarrhythmic drug block | Q12809 | CHO-hERG, FluxOR thallium flux, dofetilide IC70 present | activation (rescue from dofetilide block), less the hit threshold, % at 10 µM | hit rate 0.51% among 310,000 | AID 1511;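 active means activation above the mean of controls blocked by dofetilide plus 5 SD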;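 further: thallium influx through hERG after potassium depolarization seen as dye fluorescence rise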
Active calls of the source: *; i = inactive; nt = no result shown.

SMILES | KCNQ1 block | KCNK3 inh | PHOSPHO1 inh | KCNQ1 pot | KCNK9 inh | hERG protect
COc1cc(OC)cc(-c2nc(-c3ccccc3OC)no2)c1 | i | i | -3 | i | i | -1
CN(C)c1nc(C#N)nc(N(C)C)n1 | i | i | -23 | i | i | 10*
COc1ccc(-c2noc(CCCC(=O)N3CCN(c4cc(C)ccc4C)CC3)n2)cc1 | nt | -8.8* | nt | nt | nt | nt
CCOc1cccc2sc(NN)nc12 | nt | i | 61* | nt | nt | nt
CSc1ncccc1C(=O)Nc1ccc(OC(F)(F)F)cc1 | i | i | 2 | i | i | -3
COc1ccc(CNC(=O)c2c(O)c3cc(OC)c(OC)cc3[nH]c2=O)cc1OC | i | i | -11 | i | i | 0
Cc1ccc(NC(=O)c2ccc(C)cc2)cc1 | i | i | nt | i | i | -7
c1ccc(CN2CCN(Cc3cn4cccnc4n3)CC2)cc1 | i | i | 2 | i | i | -4
Cc1ccc(S(=O)(=O)N/N=C/c2cccc([N+](=O)[O-])c2)cc1 | i | i | 12 | i | i | -7
Nc1ncc(Br)cc1S(=O)(=O)NC1CCCCC1 | i | i | 72* | i | i | -6
COc1cc(/C=C2\SC(=S)N(Nc3ncc(C(F)(F)F)cc3Cl)C2=O)ccc1O | i | i | 73* | i | i | -9
Cc1ccc(-n2nc(C)c(C3C(C#N)=C(N)OC4=C3C(=O)CC(C)(C)C4)c2Cl)cc1 (stereo unspecified) | nt | nt | 4 | nt | nt | nt
COc1cccc(CN(C)C(=O)C23CC4CC(CC(NC(C)=O)(C4)C2)C3)c1OC | i | i | -6 | i | i | -9
COc1ccc(NC(=S)NCCc2ccccc2)c(C)c1 | i | i | 31 | i | i | -5
FC(F)(F)c1ccc(N2CCOCC2)c(Nc2nc3ccccc3n3cnnc23)c1 | i | i | 33 | i | -7.2* | -4
CC1=NN2C(=N)/C(=C\c3ccc(SCc4ccccc4)o3)C(=O)N=C2S1 | i | i | 94* | i | i | -5
CS/C(N)=N/N=C/c1c(O)ccc2ccccc12 | i | i | 68* | i | i | -10
COc1ccc(C(=O)Cn2nc(CNc3ccc(Br)cc3)[n+]3c2CCCCC3)cc1 | i | i | -4 | i | i | -11
CC(NC(=O)c1cccs1)C(S)c1ccccc1 (stereo unspecified) | i | i | 29 | i | -6.6* | -6
CCOC(=O)C(C)Sc1nc2c(c(=O)[nH]c(=O)n2C)n1C/C=C(/C)Cl (stereo unspecified) | i | i | 65* | i | i | -7
COc1ccc(N2CCN(C(c3ccccc3OC)c3nnnn3C3CCCC3)CC2)cc1 (stereo unspecified) | i | i | 2 | i | i | -11
CCN(CC)Cc1ccc(NC(=O)c2sc3cc(Cl)ccc3c2Cl)cc1 | i | i | 60* | i | i | -30
Cc1nnc(SCC(=O)c2cc(C)n(C3CC3)c2C)s1 | i | i | 105* | i | i | 2
COc1ccc2c3n(nc2c1)CCN=C3c1cc(Cl)c(N)c(Cl)c1 | nt | i | nt | nt | nt | nt
Cc1ccc(C)c(OCCC(=O)OCC(=O)NC2CCS(=O)(=O)C2)c1 (stereo unspecified) | i | i | nt | i | i | -9
SMILES | KCNQ1 block | KCNK3 inh | PHOSPHO1 inh | KCNQ1 pot | KCNK9 inh | hERG protect
Cc1cccc(-n2ncc3c(N(C)Cc4ccccc4)ncnc32)c1 | i | -11* | 36 | i | i | -9
COc1ccccc1CNC(=S)NC1CCCCC1 | i | i | 2 | i | i | -6
CCOc1ccc(S(=O)(=O)Nc2cc(SCC(=O)O)c(O)c3ccccc23)cc1 | i | i | -89 | i | i | -6
Cc1ccccc1NCC(=O)Nc1cc(S(=O)(=O)N2CCCCC2)ccc1C | nt | i | nt | nt | nt | nt
CCNc1nc(NC(C)C)nc(SCCOC(=O)c2ccccc2)n1 | i | i | 22 | i | i | -6
COc1ccc(CNC(=O)C(=O)c2cn(CC(=O)N3CCCC3)c3ccccc23)cc1 | i | i | 24 | i | i | 0
Cc1ccc2c(CSc3nnc4ccccn34)cc(=O)oc2c1C | i | i | -7 | i | i | -7
COC(=O)c1cc(NC(=O)c2cc(-c3ccc(Cl)cc3)oc2C(F)(F)F)ccc1N1CCOCC1 | 7* | i | 58 | i | i | -13
Cc1ccc(/C(O)=C/C(=O)C(=O)NNC(=O)C(O)(c2ccccc2)c2ccccc2)cc1 | i | i | -35 | 13* | i | 1
COc1ccc(C(=O)NC(C)c2ccc(-n3ccnc3)cc2)c(OC)c1 (stereo unspecified) | i | i | 30 | i | i | -2
CCCCNC(=O)c1onc(CSc2cc(C)cc(C)c2)c1C(=O)O | i | i | 37 | i | i | -5
CC(C#N)Sc1ncnc2sc(-c3ccccc3)cc12 (stereo unspecified) | 6* | i | 0 | i | i | -4
C=CCn1c(CSc2nc3ccccc3s2)nnc1SCC(=O)OCC | i | i | 17 | i | i | -15
COC(=O)CNC(c1ccccc1)c1cc(Br)ccc1NS(=O)(=O)c1ccc(C)cc1 (stereo unspecified) | i | i | -10 | i | -7.4* | -13
Cc1nc2nc3c(cn2n1)C(=O)CCC3 | i | i | 35 | i | i | -3
CCCCCNC(=O)CC1Nc2c3ccccc3nc(=S)n2C1=O (stereo unspecified) | i | i | 65* | i | i | -12
O=C(O)CC/C(=C\c1ccc(Cl)c([N+](=O)[O-])c1)c1nc2ccccc2s1 | i | i | -21 | i | i | -9
COc1ccc(OC)c(CCNC(=O)C(C)n2nc(C)c3c(C)n(-c4ccccc4)nc3c2=O)c1 (stereo unspecified) | i | i | 70* | i | i | -8
Cc1ccc(NC(=O)c2noc(C(C)C)c2[N+](=O)[O-])cc1 | i | i | -38 | i | i | -10
Cc1ccc(N=Cc2cc(Cl)cc(Cl)c2O)nc1 | i | i | -7 | 17* | i | 5.3*
Cc1cc(=S)cc(C)n1CCCO | i | i | 32 | i | i | -5
CCC(C(=O)NC1CC1)n1nc(C)c2c(C)n(-c3ccccc3)nc2c1=O (stereo unspecified) | i | i | 65* | i | i | -9
CCOC(=O)c1c(C)[nH]c(C)c1S(=O)(=O)N(C)CC(=O)NCc1ccc(C)cc1 | i | i | 30 | i | i | -8
COc1ccc(CN(C)C(=O)COC(=O)c2ccc(-c3ccccc3)cc2)c(OC)c1OC | nt | -9.3* | nt | nt | nt | nt
